Results published in publication PMC4787808 (Nucleic Acids Research, 2015).
Entries after “also recorded” stand apart in the source; their conditions may differ.

Assays:
[1] = test system: intracellular L. donovani amastigotes; experiment: Inhibition of L. donovani amastigotes in infected THP-1 macrophages; type: cell-based, Leishmania donovani; conditions: 1 μM, positive control
Summary of the method: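 THP-1 cells were differentiated with 25 ng/ml PMA for 24 h at 37°C, then infected with stationary-phase luciferase-expressing L. donovani promastigotes (5:1 parasite:macrophage) for 24 h and washed free of external parasites. Infected macrophages were trypsinised, checked by Giemsa stain and plated in triplicate (5 × 10^5 cells/ml). Compounds in medium with 1% DMSO were added for 48 h; lysates were read by Bright-Glo luminescence. Medium ± DMSO served as 0% inhibition; amphotericin B 1 μM was the positive control on each plate.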

[2] = test system: auditory outer hair cells (organ of Corti explants); experiment: Toxicity assay in cochlear explants; type: cell-based, CBA/J mice
Summary of the method: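 Organ of Corti explants from postnatal day 2–3 CBA/J mice were kept in serum-free medium with supplement, BSA, glutamine and glucose, and pre-incubated about 48 h. They were then exposed to drug for 72 h, fixed in 4% PFA, permeabilised and stained with rhodamine phalloidin. Hair cells were counted apex to base under 50x oil and compared with a cytocochleogram database. Loss was reported as percent averaged over the whole explant length.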

[3] = test system: L. tarentolae S30 translation (leishmanial ribosomes); experiment: Cell-free inhibition of translation, L. tarentolae LEXSY system; type: biochemical, Leishmania tarentolae; conditions: relative to PAR
Summary of the method: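 Leishmania tarentolae cell-free LEXSY translation system driven by a pLEXSY-in-vitro2 vector encoding EGFP. Reactions with varied aminoglycoside concentrations ran 120 min at 26°C, and GFP fluorescence was read directly (ex 488, em 507 nm). Each curve used at least six concentrations. IC50 values came from concentration-response fits of at least three independent repeats.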

Leishmania = conditions: cited from earlier work

C[C@@H]1[C@H](O)[C@@H](C)/C=C/C=C/C=C/C=C/C=C/C=C/C=C/[C@H](O[C@@H]2O[C@H](C)[C@@H](O)[C@H](N)[C@@H]2O)C[C@@H]2O[C@](O)(C[C@@H](O)C[C@@H](O)[C@H](O)CC[C@@H](O)C[C@@H](O)CC(=O)O[C@H]1C)C[C@H](O)[C@H]2C(=O)O [Amphotericin B]
decrease in intracellular amastigotes [1]: > 90%

CN[C@@H]1[C@@H](O)[C@@H](O[C@@H]2[C@@H](O)[C@H](O[C@H]3O[C@H]([C@@H](C)O)[C@@H](O)[C@H](O)[C@H]3N)[C@@H](N)C[C@H]2N)OC[C@]1(C)O [G418, Geneticin]
toxicity to auditory outer hair cells along entire length of explant (in words) ([2]; murine explants, 72 h): high toxicity | times more potent in inhibiting leishmanial ribosomal translation than PAR [3]: 20 times

NC[C@@H]1O[C@H](O[C@H]2[C@@H](O)[C@H](O[C@@H]3[C@@H](O)[C@H](N)C[C@H](N)[C@H]3O[C@H]3O[C@H](CO)[C@@H](O)[C@H](O)[C@H]3N)O[C@@H]2CO)[C@H](N)[C@@H](O)[C@@H]1O [PAR, Paromomycin]
outer hair cell pathology, basal turn of explant ([2]; 10 μM, 72 h): intact | outer hair cell pathology, basal turn of explant ([2]; 22 μM, 72 h): significant loss of OHC; also recorded: partial destruction of outer hair cells | outer hair cell pathology, basal turn of explant ([2]; 33 μM, 72 h): complete destruction; also recorded: complete elimination of basal-turn outer hair cells | IC Coch50 (outer hair cell loss in cochlear explants) ([2]; murine explants, 72 h exposure): 30 µM

CNC(C)C1CCC(N)C(OC2C(N)CC(N)C(OC3OCC(C)(O)C(NC)C3O)C2O)O1 (centres unmarked) [Gentamicin]
anti-leishmanial activity (in words) (Leishmania): lack an anti-leishmanial activity
